Unmarked numbers belong to inactive results. Activity calls are given as the source filed them.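 How the source made its calls: active means at least one off-target enzyme showing weaker fluorescent probe labeling in any proteome panel; inactive means no off-target enzyme affected in any panel.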
These compounds were tested on Membrane Proteome (assay: anti-target inhibition in MCF7 proteome, late-stage follow-up, selectivity assay for PAD4 inhibitor project, cell lysate, gel-based fluorescence, soluble and membrane fractions (AID 651628)). Conditions: CA-Rh gel-based ABPP, anti-target count, at 10 µM, hits give high values.
How it was run: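 System: MCF7 soluble or membrane proteome; amount: proteome protein concentration of 1 mg/ml; technique: in-gel fluorescence after SDS-PAGE; medium: DPBS; controls: DMSO-only reference; doses: compound at 10 or 50 µM; probe or stimulus: Chloroacetamide-rhodamine (CA-Rh) labelling probe, 10 µM; timing: compound pre-incubation 1 h, then probe labelling 1 h, both 25 °C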
COC1=C(N)C(=O)c2nc(-c3nc(C(=O)O)c(C)c(-c4ccc(OC)c(OC)c4O)c3N)ccc2C1=O gave a number of anti-targets of 0.
Compound NC1=CC(=O)c2ccc(-c3cccc(C(=O)O)n3)nc2C1=O has a number of anti-targets of 0.
COC(=O)c1cccc(-c2ccc3c(n2)C(=O)C(N)=CC3=O)n1 was tested, and the number of anti-targets was 0.
For COC1=C(N)C(=O)c2ncccc2C1=O, the number of anti-targets was 0.
With COC1=C(Br)C(=O)c2nc(-c3ccccn3)ccc2C1=O the number of anti-targets was > 5 (active).
For NC1=CC(=O)c2ccc(-c3ccccn3)nc2C1=O, the number of anti-targets was 0.
For COC1=C(Br)C(=O)c2ncccc2C1=O, the number of anti-targets was > 5 (active).
Compound COC(=O)c1nc(C(=O)OC)c(NC(C)=O)c(-c2ccccc2Br)c1C has a number of anti-targets of 0.
With COC(=O)c1cccc(-c2ccc3c(n2)C(=O)C(Br)=CC3=O)n1 the number of anti-targets was 0.
COC1=CC(=O)c2nc(C#N)ccc2C1=O was tested, and the number of anti-targets was > 5 (active).
With O=C1C(O)=C(O)C(=O)c2ncccc21 the number of anti-targets was 2 (active).
In the case of O=C1C=C(Br)C(=O)c2ncccc21, the number of anti-targets is reported as > 5 (active).
With COC1=C(I)C(=O)c2nc(C#N)ccc2C1=O the number of anti-targets was > 5 (active).
In the case of NC1=CC(=O)c2cccnc2C1=O, the number of anti-targets is reported as 0.

— PubChem BioAssay AID651628 (The Scripps Research Institute Molecular Screening Center, 2012)
